Here are results for 1 compound from ChEMBL document CHEMBL3525967, “In vitro glucuronidation of the antibacterial triclocarban and its oxidative metabolites” (Drug Metab Dispos, 2012).

Data set [1] can be described thus: Drug metabolism in microsomes (unknown origin) assessed as retention time at 10 uM by LC-UV-MS method. It counts as ADME, Microsome. In a few lines:
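Retention times were measured on a C18 column (2 × 100 mm, 2.2 µm) at 300 µL/min. Solvent A was 25 mM ammonium acetate with 0.1% acetic acid; solvent B was ACN. Gradient: 30% B isocratic for 2 min, convex 30–85% B to 7.5 min, then […]. Detection was UV at 265 nm and ESI-MS in SRM mode.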

Data set [2] is described as follows: Drug metabolism in human kidney microsomes assessed as N-glucuronide-triclocarban formation incubated for 5 mins prior to UDPGA addition measured after 30 mins by LC-UV-ESI-MS/MS analysis. It counts as ADME. As to conditions: 0.5 h. An outline of the steps:
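Pooled human kidney or liver microsomes (liver: 25 mixed-gender donors), 5 µg protein, in 200 µL 100 mM potassium phosphate pH 7.4. Alamethicin pre-treated on ice 15 min. Final 10 µM TCC (2% DMSO), with 10 mM MgCl2 and 10 mM saccharolactone, preincubated 5 min at 37 °C. Started with UDPGA (20 mM stock). Sampled at 5, 10, 15 and 30 min into ACN containing 1 µM DCC internal standard.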

In the case of `O=C(Nc1ccc(Cl)cc1)Nc1ccc(Cl)c(Cl)c1` [TRICLOCARBAN], in data set [1], the Retention_time was 5.1 min. Moreover, the Drug metabolism result in data set [2] is given as “metabolite_detected”.
